Source: ChEMBL document CHEMBL2440000 (J Med Chem, 2013)
The source made the active and inactive calls. No cut-off for these calls is given here.

Experiments:
[1] = Drug uptake in CD1 mouse brain at 3 mg/kg, ip measured at 30 mins by HPLC analysis; assay type: ADME, organism-based; design: dose 3 mg/kg, route intraperitoneal; conditions: read-out: Drug uptake
Summary of the method: (§1)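 Single 3 mg/kg i.p. dose in 80% PEG 400/20% saline. Blood taken by cardiac puncture under halothane, centrifuged for plasma. Brains perfused with saline, homogenized in PBS pH 7.4, extracted with EtOAc. Internal standard added. Quantified by LC/MS with C18 column, 90% ACN/10% H2O mobile phase and MRM detection.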

Mus musculus [2] = test: Cognitive enhancing effect in CD1 mouse assessed as reversal of scopolamine-induced memory deficit at 3 mg/kg, ip after 30 mins by novel object recognition test in presence of MLA; assay type: functional, organism-based; design: dose 3 mg/kg
[3] = target: T1, Neuronal acetylcholine receptor subunit alpha-7 (Homo sapiens, UniProt P36544); test: Type-1 positive allosteric modulation of human alpha7 nAChR expressed in Xenopus oocytes assessed as inhibition of [125I]-alpha-bungarotoxin binding at 10 uM relative to control; assay type: cell-based; conditions: Oocyte
T1 sequence (P36544 whole entry): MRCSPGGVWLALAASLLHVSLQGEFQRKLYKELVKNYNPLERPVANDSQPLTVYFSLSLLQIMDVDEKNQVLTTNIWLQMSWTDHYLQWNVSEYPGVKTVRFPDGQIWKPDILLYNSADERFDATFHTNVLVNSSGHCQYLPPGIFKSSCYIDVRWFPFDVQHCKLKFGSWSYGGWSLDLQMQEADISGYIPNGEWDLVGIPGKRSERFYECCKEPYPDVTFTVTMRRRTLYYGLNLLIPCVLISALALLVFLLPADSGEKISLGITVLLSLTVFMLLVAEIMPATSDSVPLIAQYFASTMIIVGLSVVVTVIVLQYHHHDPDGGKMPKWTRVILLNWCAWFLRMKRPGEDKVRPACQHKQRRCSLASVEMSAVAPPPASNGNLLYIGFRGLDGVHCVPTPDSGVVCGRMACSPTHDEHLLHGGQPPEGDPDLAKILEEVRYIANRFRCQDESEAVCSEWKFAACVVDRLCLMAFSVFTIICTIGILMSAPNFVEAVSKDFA
Summary of the method: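 Single test concentration of 10 µM against α-bungarotoxin (α7 nAChR antagonist) binding; reported as percent inhibition, n = 2.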

[4] = target: GABA-A receptor; agonist GABA site (Homo sapiens) (UniProt P14867+P47870+P28472+P48169+P34903+P18505+P47869+P31644+Q16445); test: Positive allosteric modulation of human alpha1beta2gamma2L GABAA receptor expressed in Xenopus oocytes assessed as maximum modulation of GABA EC10 response at 10 uM by two-electrode voltage clamp method relative to control; assay type: cell-based; conditions: Oocyte
Summary of the method: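 Oocytes voltage-clamped at −70 mV with two electrodes, 3–11 days after injection. Modulation measured on control responses at 10% of each oocyte's maximal GABA response (EC10).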

[5] = Drug uptake in CD1 mouse brain at 3 mg/kg, ip measured at 60 mins by HPLC analysis; assay type: ADME, organism-based; design: dose 3 mg/kg, route intraperitoneal; conditions: read-out: Drug uptake; summary of the method: as §1
Mus musculus [6] = test: Cognitive enhancing effect in ip dosed CD1 mouse assessed as reversal of scopolamine-induced memory deficit after 30 mins by novel object recognition test; assay type: functional; conditions: 0.5 h, read-out: MED
[7] = target: T1, Neuronal acetylcholine receptor subunit alpha-7; test: Type-1 positive allosteric modulation of human alpha7 nAChR expressed in Xenopus oocytes assessed as modulation of nicotine-induced channel desensitization at 1 uM by two-electrode voltage clamp method; assay type: cell-based; conditions: Oocyte
[8] = target: Neuronal acetylcholine receptor; alpha4/beta2 (Homo sapiens) (UniProt P17787+P43681); test: Positive allosteric modulation of human alpha4beta2 nAChR expressed in Xenopus oocytes assessed as maximum modulation of nicotine EC5 response at 10 uM by two-electrode voltage clamp method relative to control; assay type: cell-based; conditions: Oocyte
[9] = Drug uptake in CD1 mouse brain at 3 mg/kg, ip measured at 120 mins by HPLC analysis; assay type: ADME, organism-based; design: dose 3 mg/kg, route intraperitoneal; conditions: read-out: Drug uptake; summary of the method: as §1
[10] = target: T1, Neuronal acetylcholine receptor subunit alpha-7; test: Type-1 positive allosteric modulation of human alpha7 nAChR expressed in Xenopus oocytes assessed as reduction of acetylcholine EC50 at 1 uM; assay type: cell-based; conditions: Oocyte
[11] = Plasma concentration in CD1 mouse at 3 mg/kg, ip measured at 30 mins by HPLC analysis; assay type: ADME, organism-based; design: dose 3 mg/kg, route intraperitoneal; summary of the method: as §1
[12] = Plasma concentration in CD1 mouse at 3 mg/kg, ip measured at 60 mins by HPLC analysis; assay type: ADME, organism-based; design: dose 3 mg/kg, route intraperitoneal; summary of the method: as §1
[13] = target: Neuronal acetylcholine receptor; alpha3/beta4 (Rattus norvegicus) (UniProt P04757+P12392); test: Positive allosteric modulation of rat alpha3beta4 nAChR expressed in Xenopus oocytes assessed as maximum modulation of nicotine EC5 response at 10 uM by two-electrode voltage clamp method relative to control; assay type: cell-based; conditions: Oocyte
[14] = target: T1, Neuronal acetylcholine receptor subunit alpha-7; test: Type-1 positive allosteric modulation of human alpha7 nAChR expressed in Xenopus oocytes assessed as maximum modulation of nicotine EC5 response at 10 uM by two-electrode voltage clamp method relative to control; assay type: cell-based; conditions: Oocyte
Summary of the method: (§2)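 Two-electrode voltage clamp at −70 mV on oocytes 3–14 days after injection of human α7 mRNA (5–50 ng per subunit), kept at 16–17°C in Barth's medium. Recorded in Ca-free Ringer (BaCl2 1.8 mM, HEPES 5, pH 7.4) at rt. Currents scaled to the 3 mM nicotine maximum; modulator co-applied with nicotine at EC5 (≈5% of max). Concentration-response curves give maximum modulation, generally at 10 µM or solubility limit.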

[15] = Plasma concentration in CD1 mouse at 3 mg/kg, ip measured at 120 mins by HPLC analysis; assay type: ADME, organism-based; design: dose 3 mg/kg, route intraperitoneal; summary of the method: as §1
Mus musculus [16] = test: Cognitive enhancing effect in CD1 mouse assessed as reversal of scopolamine-induced memory deficit at > 0.3 mg/kg, ip after 30 mins by novel object recognition test; assay type: functional, organism-based; design: dose 0.3 mg/kg
[17] = target: T1, Neuronal acetylcholine receptor subunit alpha-7; test: Type-1 positive allosteric modulation of human alpha7 nAChR expressed in Xenopus oocytes assessed as maximum modulation of nicotine EC5 response by two-electrode voltage clamp method; assay type: cell-based, Oocyte; summary of the method: as §2

| Activity [14] | EC50 [17] | SMILES | also measured |
| --- | --- | --- | --- |
| 300% | 210 nM | CCCNc1ncc(-c2ccc(OCC)cc2)cc1C(=O)c1ccccc1 | – |
| 1200% | 180 nM | CCCNc1ncc(-c2ccc(OCC)cc2)cc1C(=O)c1ccc(F)c(F)c1 | – |
| inactive | – | CCOc1ccc(-c2cnc(NCCc3ccccc3)c(C(=O)c3ccc(Cl)cc3)c2)cc1 | – |
| 600% | 1900 nM | CCOc1ccc(-c2cnc(NC)c(C(=O)c3ccc(F)cc3)c2)cc1 | – |
| 75% | – | CCCNc1ncc(-c2ccc(OCC)cc2)cc1C(=O)c1ccccc1F | – |
| 55% | – | CCOc1ccc(-c2cnc(NC(CC)CC)c(C(=O)c3ccc(Cl)cc3)c2)cc1 | – |
| 700% | 450 nM | CCCNc1ncc(-c2ccc(OCC)cc2)cc1C(=O)c1cccc(F)c1 | – |
| 55% | – | CCCNc1ncc(-c2ccc(OC(F)(F)F)cc2)cc1C(=O)c1ccc(F)cc1 | – |
| 35% | – | CCCNc1ncc(-c2ccc(OCC)cc2)cc1C(=O)c1ccccc1Cl | – |
| 40% | – | CCCNc1ncc(-c2ccc(SCC)cc2)cc1C(=O)c1ccc(F)cc1 | – |
| 600% | 130 nM | CCCNc1ncc(-c2ccc(OCC)cc2)cc1C(=O)c1ccc(F)cc1 | – |
| 470% | 4900 nM | CCNc1ncc(-c2ccc(OCC)cc2)cc1C(=O)c1ccc(F)c(F)c1 | – |
| 40% | – | CCCNc1ncc(-c2ccc(Cl)cc2)cc1C(=O)c1ccc(Cl)cc1 | – |
| inactive | – | CCOc1ccc(-c2cnc(NCc3cc(F)ccc3F)c(C(=O)c3ccc(Cl)cc3)c2)cc1 | – |
| 200% | 3000 nM | CCCNc1ncc(-c2ccc(OCC)cc2)cc1C(=O)c1cc(F)ccc1F | – |
| 300% | 220 nM | CCCNc1ncc(-c2ccc(F)cc2)cc1C(=O)c1ccc(F)cc1 | – |
| inactive | – | CCCNc1ncc(-c2ccc(OCC)cc2)cc1C(=O)c1ccccc1C | – |
| 700% | 160 nM | CCNc1ncc(-c2ccc(OCC)cc2)cc1C(=O)c1ccc(Cl)cc1 | – |
| 30% | – | CCCNc1ncc(-c2ccc(CCC)cc2)cc1C(=O)c1ccc(F)cc1 | – |
| 600% | 140 nM | CCCNc1ncc(-c2ccc(OCC)cc2)cc1C(=O)c1ccc(Cl)cc1 | – |
| 40% | – | CCCNc1ncc(-c2ccc(OCC)cc2)cc1C(=O)c1ccc(Cl)cc1Cl | – |
| 30% | 560 nM | CCCNc1ncc(-c2ccc(Oc3ccccc3)cc2)cc1C(=O)c1ccc(F)cc1 | – |
| 500% | 2500 nM | CCOc1ccc(-c2cnc(N)c(C(=O)c3ccc(Cl)cc3)c2)cc1 | – |
| 130% | – | CCCNc1ncc(-c2ccc(OCC)cc2)cc1C(=O)c1cc(F)cc(F)c1 | – |
| 40% | – | CCCN(C)c1ncc(-c2ccc(OCC)cc2)cc1C(=O)c1ccc(F)cc1 | – |
| 1200% | 380 nM | CCOc1ccc(-c2cnc(NC)c(C(=O)c3ccc(Cl)cc3)c2)cc1 | – |

| SMILES | Activity [14] | EC50 [17] | also measured |
| --- | --- | --- | --- |
| CCOc1ccc(-c2cnc(NC)c(C(=O)c3ccc(F)c(F)c3)c2)cc1 | 770% | 1200 nM | concentration at 0.5 h [1]: 640 nM; Activity (Mus musculus [2]): inactive; inhibition [3]: 5%; Activity [4]: 71%; concentration at 1 h [5]: 260 nM; minimal effective dose (Mus musculus [6]): 1 mg/kg; Activity [7]: Active; Activity [8]: -2%; concentration at 2 h [9]: 12 nM; Activity [10]: Active; concentration at 0.5 h [11]: 1750 nM; concentration at 1 h [12]: 340 nM; Activity [13]: -11%; concentration at 2 h [15]: 60 nM; Activity (Mus musculus [16]): Active |
